Calls of active or inactive are those of the source. No cut-off for these calls is given here.
Assays:
[1] = target: T1, Protein polybromo-1 (Homo sapiens, UniProt Q86U86); assay: Binding affinity to human PB1 isoform 2 expressed in BL21 (DE3)-R3-BirA cells assessed as change in melting temperature at 10 uM by sypro-orange dye-based differential scanning fluorimetric analysis; type: cell-based
Method in brief: (§1)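 Thermal shift (DSF) screen of bromodomain proteins with compound at 10 μM; binding read as change in melting temperature (Tm shift).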

[2] = target: T2, SWI/SNF-related matrix-associated actin-dependent regulator of chromatin subfamily A member 4 (Homo sapiens, UniProt P51532); assay: Binding affinity to human SMARCA4 expressed in BL21 (DE3)-R3-BirA cells assessed as change in melting temperature at 10 uM by sypro-orange dye-based differential scanning fluorimetric analysis; type: cell-based; method in brief: as §1
T2 sequence (P51532 whole entry, canonical isoform): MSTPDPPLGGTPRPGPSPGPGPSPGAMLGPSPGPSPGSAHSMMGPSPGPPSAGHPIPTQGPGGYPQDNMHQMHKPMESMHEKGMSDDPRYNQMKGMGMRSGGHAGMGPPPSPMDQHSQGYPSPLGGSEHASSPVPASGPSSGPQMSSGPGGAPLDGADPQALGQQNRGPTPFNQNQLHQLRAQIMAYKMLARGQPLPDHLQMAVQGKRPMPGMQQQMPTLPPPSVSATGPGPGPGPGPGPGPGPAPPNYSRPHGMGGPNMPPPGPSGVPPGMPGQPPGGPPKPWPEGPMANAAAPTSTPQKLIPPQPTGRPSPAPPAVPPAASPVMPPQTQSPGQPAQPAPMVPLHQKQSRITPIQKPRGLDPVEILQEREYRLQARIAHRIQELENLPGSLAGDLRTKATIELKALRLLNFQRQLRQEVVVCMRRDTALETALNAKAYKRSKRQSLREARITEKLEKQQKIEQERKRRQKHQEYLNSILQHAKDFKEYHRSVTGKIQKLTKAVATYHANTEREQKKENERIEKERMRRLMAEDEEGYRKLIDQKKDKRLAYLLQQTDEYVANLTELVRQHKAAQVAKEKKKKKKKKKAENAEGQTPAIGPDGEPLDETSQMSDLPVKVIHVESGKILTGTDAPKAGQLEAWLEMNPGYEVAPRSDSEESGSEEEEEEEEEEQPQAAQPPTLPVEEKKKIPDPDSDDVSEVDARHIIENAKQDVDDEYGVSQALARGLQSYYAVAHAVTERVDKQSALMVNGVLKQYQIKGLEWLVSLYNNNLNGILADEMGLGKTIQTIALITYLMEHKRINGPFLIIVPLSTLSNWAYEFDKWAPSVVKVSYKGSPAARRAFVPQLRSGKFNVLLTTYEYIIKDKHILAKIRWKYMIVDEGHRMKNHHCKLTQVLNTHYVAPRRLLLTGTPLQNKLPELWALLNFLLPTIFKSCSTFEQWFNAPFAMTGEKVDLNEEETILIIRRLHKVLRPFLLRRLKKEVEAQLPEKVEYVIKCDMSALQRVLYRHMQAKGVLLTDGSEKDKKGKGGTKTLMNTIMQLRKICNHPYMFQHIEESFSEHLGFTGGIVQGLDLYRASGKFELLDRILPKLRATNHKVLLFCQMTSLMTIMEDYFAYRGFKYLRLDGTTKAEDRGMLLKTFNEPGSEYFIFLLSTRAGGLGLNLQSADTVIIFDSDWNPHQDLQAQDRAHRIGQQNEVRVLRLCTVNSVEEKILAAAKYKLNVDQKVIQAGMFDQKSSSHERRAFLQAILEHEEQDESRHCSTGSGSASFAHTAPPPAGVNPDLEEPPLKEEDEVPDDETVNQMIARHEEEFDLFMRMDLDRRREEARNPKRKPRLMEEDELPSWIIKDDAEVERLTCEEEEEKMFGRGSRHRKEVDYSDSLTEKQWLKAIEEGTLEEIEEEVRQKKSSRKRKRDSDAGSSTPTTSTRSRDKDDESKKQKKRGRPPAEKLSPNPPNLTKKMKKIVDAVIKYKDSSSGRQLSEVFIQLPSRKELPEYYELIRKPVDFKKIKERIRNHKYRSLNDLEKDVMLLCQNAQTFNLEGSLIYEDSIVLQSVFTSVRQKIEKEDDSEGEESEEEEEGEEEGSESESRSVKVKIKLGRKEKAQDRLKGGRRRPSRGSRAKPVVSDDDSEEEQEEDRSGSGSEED

[3] = target: T1, Protein polybromo-1; assay: Binding affinity to human PB1 isoform 5 expressed in BL21 (DE3)-R3-BirA cells assessed as change in melting temperature at 10 uM by sypro-orange dye-based differential scanning fluorimetric analysis; type: cell-based; method in brief: as §1
[4] = target: T1, Protein polybromo-1; assay: Binding affinity to human PB1 isoform 4 expressed in BL21 (DE3)-R3-BirA cells assessed as change in melting temperature at 10 uM by sypro-orange dye-based differential scanning fluorimetric analysis; type: cell-based; method in brief: as §1
[5] = tested on: C3H 10T1/2; assay: Inhibition of differentiation of mouse C3H10T1/2 cells to adipocytes assessed as lipid accumulation at 5 uM by oil red O staining-based assay; type: functional, cell-based
Method in brief: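 C3H10T1/2 mesenchymal cells induced to differentiate to adipocytes with an adipogenic cocktail in the presence of compound; lipid droplet accumulation visualised by Oil Red O staining.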

[6] = tested on: C2C12; assay: Cytotoxicity against mouse C2C12 cells assessed as cell viability up to 50 uM after 72 hrs by MTT assay; type: cell-based; conditions: c2c12, 72 h
[7] = target: T1, Protein polybromo-1; assay: Inhibition of chromatin binding to full length GFP-tagged PB1 expressed in human U2OS cells assessed as acceleration of FRAP half-recovery time at 100 nM incubated for 1 hr in presence of SAHA by FRAP assay; type: cell-based
Method in brief: (§2)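 U2OS cells transfected with full-length GFP-PB1 and treated with SAHA to induce hyperacetylation. Mutant controls were PB1 N263A (second bromodomain) and N707F (fifth bromodomain). Read-out is FRAP half-recovery time (t½) from individual recovery curves, at least 20 cells per group, reported as mean ± SEM. Compared against WT with 2.5 μM SAHA.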

[8] = target: T3, SWI/SNF-related matrix-associated actin-dependent regulator of chromatin subfamily A member 2 (Homo sapiens, UniProt P51531); assay: Binding affinity to human SMARC2A expressed in BL21 (DE3)-R3-BirA cells assessed as change in melting temperature at 10 uM by sypro-orange dye-based differential scanning fluorimetric analysis; type: cell-based; method in brief: as §1
T3 sequence (P51531 whole entry): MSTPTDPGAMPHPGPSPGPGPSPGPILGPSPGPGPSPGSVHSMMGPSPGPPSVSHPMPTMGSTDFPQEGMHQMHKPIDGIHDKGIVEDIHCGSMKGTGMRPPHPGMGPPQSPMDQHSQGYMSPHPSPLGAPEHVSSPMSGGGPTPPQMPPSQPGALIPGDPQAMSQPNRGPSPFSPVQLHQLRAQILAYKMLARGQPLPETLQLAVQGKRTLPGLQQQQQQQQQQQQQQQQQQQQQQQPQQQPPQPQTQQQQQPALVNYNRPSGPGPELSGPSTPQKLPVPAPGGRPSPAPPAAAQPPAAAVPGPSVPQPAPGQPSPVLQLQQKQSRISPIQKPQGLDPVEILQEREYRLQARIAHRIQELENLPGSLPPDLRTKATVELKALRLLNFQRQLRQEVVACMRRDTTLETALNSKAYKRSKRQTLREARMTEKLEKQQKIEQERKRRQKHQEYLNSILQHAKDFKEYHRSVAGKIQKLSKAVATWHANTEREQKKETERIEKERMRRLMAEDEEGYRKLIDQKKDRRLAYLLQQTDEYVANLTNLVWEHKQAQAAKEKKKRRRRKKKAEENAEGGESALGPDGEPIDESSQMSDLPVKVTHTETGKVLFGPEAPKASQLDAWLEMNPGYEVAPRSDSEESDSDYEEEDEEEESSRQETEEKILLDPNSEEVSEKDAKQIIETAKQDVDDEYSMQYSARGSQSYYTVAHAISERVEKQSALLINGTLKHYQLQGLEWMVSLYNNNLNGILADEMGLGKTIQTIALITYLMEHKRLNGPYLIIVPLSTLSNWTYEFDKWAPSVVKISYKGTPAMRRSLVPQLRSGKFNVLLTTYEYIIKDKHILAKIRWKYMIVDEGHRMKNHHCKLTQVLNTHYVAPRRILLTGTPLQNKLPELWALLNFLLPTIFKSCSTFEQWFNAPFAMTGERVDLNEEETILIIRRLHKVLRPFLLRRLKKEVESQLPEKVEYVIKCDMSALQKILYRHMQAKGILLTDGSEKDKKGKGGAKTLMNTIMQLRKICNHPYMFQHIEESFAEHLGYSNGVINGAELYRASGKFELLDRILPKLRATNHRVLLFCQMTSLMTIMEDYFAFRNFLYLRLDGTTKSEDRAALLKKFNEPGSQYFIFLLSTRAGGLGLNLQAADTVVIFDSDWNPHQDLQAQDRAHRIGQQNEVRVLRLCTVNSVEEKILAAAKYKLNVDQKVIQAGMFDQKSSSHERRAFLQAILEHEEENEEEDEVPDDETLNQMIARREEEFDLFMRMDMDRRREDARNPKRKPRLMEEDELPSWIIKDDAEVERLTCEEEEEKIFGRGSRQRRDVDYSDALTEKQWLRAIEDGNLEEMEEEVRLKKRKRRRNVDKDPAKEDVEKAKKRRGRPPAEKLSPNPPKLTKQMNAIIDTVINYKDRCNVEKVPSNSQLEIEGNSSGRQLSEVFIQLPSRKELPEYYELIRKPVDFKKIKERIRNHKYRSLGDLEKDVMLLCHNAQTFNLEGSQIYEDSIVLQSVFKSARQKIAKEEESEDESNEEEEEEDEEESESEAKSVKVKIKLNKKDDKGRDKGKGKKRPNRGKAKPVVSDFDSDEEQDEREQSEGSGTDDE

[9] = target: T3, SWI/SNF-related matrix-associated actin-dependent regulator of chromatin subfamily A member 2; assay: Inhibition of chromatin binding to full length GFP-tagged wild type SMARCA2 expressed in human U2OS cells assessed as acceleration of FRAP half-recovery time incubated for 1 hr in presence of SAHA by FRAP assay; type: cell-based
Method in brief: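 U2OS cells transfected with GFP-SMARCA2 (WT) and treated with SAHA to induce hyperacetylation, with compound given at several doses. The mutant control was GFP-SMARCA2 N1464F (acetyl-lysine-recognising asparagine).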

[10] = target: T1, Protein polybromo-1; assay: Inhibition of chromatin binding to full length GFP-tagged PB1 expressed in human U2OS cells assessed as acceleration of FRAP half-recovery time at 1 uM incubated for 1 hr in presence of SAHA by FRAP assay; type: cell-based; method in brief: as §2
[11] = Cytotoxicity against mouse C3H10T1/2 cells assessed as cell viability up to 50 uM after 72 hrs by MTT assay; type: cell-based; conditions: c3h 10t1/2, 72 h
[12] = tested on: C2C12; assay: Inhibition of differentiation in mouse C2C12 cells assessed as suppression of MyHC expression at 5 uM by HRP-peroxidase-based immunocytochemistry; type: functional, cell-based
Method in brief: (§3)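 C2C12 myoblasts grown with compound through differentiation, normally seen within 48 hours. Scored by cell fusion into myotubes (myotube length, nuclei per myotube) and MyHC expression relative to controls; myogenin monitored as an early marker.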

[13] = tested on: C2C12; assay: Cytotoxicity against mouse C2C12 cells assessed as cell death at 100 uM after 72 hrs by MTT assay; type: cell-based; conditions: c2c12, 72 h
[14] = tested on: 786-0; assay: Antiproliferative activity against human 786-0 cells at 0.1 to 10 uM incubated for 24 to 72 hrs by MTT assay; type: functional, cell-based
Method in brief: (§4)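 Clear cell renal carcinoma lines (786-O with wild-type PB1 expression; Rcc4 with PB1 downregulation) treated with compound; proliferation read-out.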

[15] = tested on: C2C12; assay: Inhibition of differentiation in mouse C2C12 cells assessed as shortening of myotubes with lower nuclei at 500 nM to 50 uM by HRP-peroxidase-based immunocytochemistry relative to control; type: functional, cell-based; method in brief: as §3
[16] = tested on: RCC4; assay: Antiproliferative activity against human RCC4 cells at 0.1 to 10 uM incubated for 24 to 72 hrs by MTT assay; type: functional, cell-based; method in brief: as §4
[17] = Cytotoxicity against mouse C3H10T1/2 cells assessed as cell death at 100 uM after 72 hrs by MTT assay; type: cell-based; conditions: c3h 10t1/2, 72 h
[18] = target: T1, Protein polybromo-1; assay: Binding affinity to human PB1 isoform 3 expressed in BL21 (DE3)-R3-BirA cells assessed as change in melting temperature at 10 uM by sypro-orange dye-based differential scanning fluorimetric analysis; type: cell-based; method in brief: as §1
[19] = target: T3, SWI/SNF-related matrix-associated actin-dependent regulator of chromatin subfamily A member 2; assay: Binding affinity to human SMARCA2 expressed in BL21 (DE3)-R3-BirA cells by isothermal titration calorimetry
[20] = target: T3, SWI/SNF-related matrix-associated actin-dependent regulator of chromatin subfamily A member 2; assay: Binding affinity to human SMARC2B expressed in BL21 (DE3)-R3-BirA cells assessed as change in melting temperature at 10 uM by sypro-orange dye-based differential scanning fluorimetric analysis; type: cell-based; method in brief: as §1
[21] = Half life in PBS at pH 7.4 at 20 degC; type: ADME; conditions: buffer
[22] = target: T2, SWI/SNF-related matrix-associated actin-dependent regulator of chromatin subfamily A member 4; assay: Binding affinity to human SMARCA4 expressed in BL21 (DE3)-R3-BirA cells by isothermal titration calorimetry
[23] = target: T1, Protein polybromo-1; assay: Binding affinity to human PB1 isoform 2 expressed in BL21 (DE3)-R3-BirA cells by isothermal titration Calorimetry
Method in brief: (§5)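 Absolute binding affinity measured by isothermal titration calorimetry on the bromodomain protein.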

[24] = target: T1, Protein polybromo-1; assay: Binding affinity to human PB1 isoform 5 expressed in BL21 (DE3)-R3-BirA cells by isothermal titration calorimetry; method in brief: as §5

T1 sequence (Q86U86 whole entry, canonical isoform): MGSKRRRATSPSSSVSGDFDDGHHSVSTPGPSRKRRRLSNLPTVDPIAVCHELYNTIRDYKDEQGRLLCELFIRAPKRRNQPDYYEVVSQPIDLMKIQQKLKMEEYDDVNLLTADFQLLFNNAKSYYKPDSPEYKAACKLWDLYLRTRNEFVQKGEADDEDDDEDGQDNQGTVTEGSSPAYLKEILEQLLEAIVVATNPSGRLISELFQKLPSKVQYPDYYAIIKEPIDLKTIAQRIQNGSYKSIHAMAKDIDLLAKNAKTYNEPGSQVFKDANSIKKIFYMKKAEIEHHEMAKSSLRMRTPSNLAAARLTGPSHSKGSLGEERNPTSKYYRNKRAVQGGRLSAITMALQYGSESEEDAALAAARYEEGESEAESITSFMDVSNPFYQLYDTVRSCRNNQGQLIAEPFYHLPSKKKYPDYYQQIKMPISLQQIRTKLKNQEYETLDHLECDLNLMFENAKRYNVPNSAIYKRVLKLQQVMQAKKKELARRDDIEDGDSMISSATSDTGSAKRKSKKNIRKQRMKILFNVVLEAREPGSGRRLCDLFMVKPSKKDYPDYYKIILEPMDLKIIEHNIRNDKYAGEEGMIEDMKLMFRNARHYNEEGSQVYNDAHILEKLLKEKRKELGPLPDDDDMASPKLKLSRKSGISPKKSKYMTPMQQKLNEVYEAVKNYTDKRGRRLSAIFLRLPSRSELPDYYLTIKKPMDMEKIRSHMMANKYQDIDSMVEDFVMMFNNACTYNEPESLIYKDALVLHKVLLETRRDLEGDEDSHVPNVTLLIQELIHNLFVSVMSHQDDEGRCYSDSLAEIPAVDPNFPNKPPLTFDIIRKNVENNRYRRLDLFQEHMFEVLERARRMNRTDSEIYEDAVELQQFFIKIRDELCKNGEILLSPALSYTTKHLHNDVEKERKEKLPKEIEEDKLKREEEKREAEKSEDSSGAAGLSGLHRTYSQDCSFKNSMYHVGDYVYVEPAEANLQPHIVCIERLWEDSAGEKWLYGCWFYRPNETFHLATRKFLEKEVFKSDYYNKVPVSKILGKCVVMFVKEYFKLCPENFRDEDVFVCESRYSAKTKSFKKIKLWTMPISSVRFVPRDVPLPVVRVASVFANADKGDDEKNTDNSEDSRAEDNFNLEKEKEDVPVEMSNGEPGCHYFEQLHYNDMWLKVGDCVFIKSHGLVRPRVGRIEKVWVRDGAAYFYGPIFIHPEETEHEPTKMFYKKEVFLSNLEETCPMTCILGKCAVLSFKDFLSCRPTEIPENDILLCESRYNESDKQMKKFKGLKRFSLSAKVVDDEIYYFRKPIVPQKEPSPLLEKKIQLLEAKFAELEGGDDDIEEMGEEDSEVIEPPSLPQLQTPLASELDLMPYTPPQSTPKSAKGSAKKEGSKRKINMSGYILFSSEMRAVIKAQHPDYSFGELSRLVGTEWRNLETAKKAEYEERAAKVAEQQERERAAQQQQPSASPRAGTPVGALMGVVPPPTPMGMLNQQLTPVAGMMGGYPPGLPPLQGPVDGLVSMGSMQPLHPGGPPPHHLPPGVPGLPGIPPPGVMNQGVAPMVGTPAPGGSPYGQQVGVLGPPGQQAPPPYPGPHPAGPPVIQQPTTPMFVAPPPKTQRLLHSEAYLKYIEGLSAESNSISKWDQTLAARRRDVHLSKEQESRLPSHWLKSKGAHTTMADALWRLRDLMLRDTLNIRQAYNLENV

SMILES | ΔTm [1] [°C] | ΔTm [2] [°C] | ΔTm [3] [°C] | ΔTm [4] [°C] | ΔTm [8] [°C] | ΔTm [18] [°C] | ΔTm [20] [°C] | further results
O=C(/C=C/N1[C@H]2CC[C@@H]1c1ncnc(NC3CC3)c1C2)c1ccccc1O | 5.9 | 7.4 | 9.3 | 2.1 | 8.5 | 6.4 |  | inhibition [5]: Active; Activity [6]: Non-toxic; inhibition [7]: inactive; inhibition [9]: Dose-dependent effect; inhibition [10]: Active; Activity [11]: Non-toxic; inhibition [12]: Active; Activity [13]: 50%; Activity [14]: inactive; inhibition [15]: Active; Activity [16]: inactive; Activity [17]: 50%; Kd [19]: 37.3 nM
O=C(/C=C/N1CCN(c2ncccn2)CC1)c1ccccc1O | 0.7 | 2.9 | 4.6 | 0.6 | 2.9 | 0.3 | 1.1 | 
O=C(/C=C/N1CCc2c(ncn2Cc2ccccc2)C1)c1ccccc1O | 4.6 | 5.3 | 8 | 1.6 | 5.8 | 1.9 | 3 | 
O=C(/C=C/N1CCc2cn[nH]c2C1)c1ccccc1O | 4.1 | 7 | 7.8 | 1.2 | 7.8 | 1.7 | 4.8 | 
O=C(/C=C/N1CCN(c2cccc(OCc3ccncc3)n2)CC1)c1ccccc1O | 0.9 | 7.5 | 7 | 1.3 | 7.4 | 0.7 | 3.7 | 
O=C(/C=C/N1CCCC1)c1ccccc1O | 2.3 | 4.7 | 5.7 | 0.7 | 5.5 | 1.1 | 3 | 
COc1cccc(C(=O)/C=C/N2CCCC2)c1O | 0.1 | 0.7 | 0.4 | 0.3 | 0.7 | 0 | -0.4 | 
O=C(/C=C/N1CCc2c(ccnc2N[C@H]2CC[C@H](O)CC2)C1)c1ccccc1O | 2.5 | 6.1 | 8.3 | 0.4 | 5.4 | 1.1 | 2.4 | 
CC(C)(C)c1nc2c(n1CC1CC1)CCN(/C=C/C(=O)c1ccccc1O)C2 | 3.8 | 5.8 | 8 | 1.2 | 5.9 | 1.5 | 3.8 | 
CC(C)(C)OC(=O)N1CCN(/C=C/C(=O)c2ccccc2O)C2(CC2)C1 | 2.2 | 6.1 | 7.6 | 0.6 | 7.5 | 0.9 | 4.1 | 
CN(C)c1ncnc2c1CCN(/C=C/C(=O)c1ccccc1O)C2 | 3.5 | 3.4 | 5.1 | 1.2 | 4.1 | 1.3 | 2.2 | 
O=C(/C=C/N1CC2CCC(CC2)C1)c1ccccc1O | 5.2 | 3.8 | 6.6 | 2 | 5.1 | 3.3 | 2 | 
CN(C)/C=C/C(=O)c1ccccc1O | 2 | 3.3 | 4.9 | 0.7 | 4.8 | 0.5 | 2 | 
C#CCNc1ccnc(N2C[C@H]3C[C@@H]2CN3/C=C/C(=O)c2cccc(OC)c2O)n1 |  | 0.7 | -0.4 |  | 0.7 |  | -0.4 | inhibition [10]: inactive
O=C(/C=C/N1CCc2c(ncnc2NC2CC2)C1)c1ccccc1O | 6.7 | 7.7 | 9.1 | 2.4 |  | 3.5 |  | t1/2 [21]: 20 h; Kd [22]: 49 nM; Kd [23]: 152 nM; Kd [24]: 28 nM
O=C(/C=C/N1CCC(c2cc[nH]n2)CC1)c1ccccc1O | 3.2 | 6.3 | 6.9 | 1 | 8.2 | 1.8 | 3.9 | 

— ChEMBL document CHEMBL3817768, “Identification of a Chemical Probe for Family VIII Bromodomains through Optimization of a Fragment Hit” (J Med Chem, 2016)
